In ChEMBL document CHEMBL3272018, “Synthesis of aziridinylallylaminophosphine oxides and sulfides as potential adjuvant cancer chemotherapeutic agents” (J Med Chem, 1976):
Active and inactive are the calls of the source. No cut-off for these calls is given here.

How the values were obtained:
W256 [1] = test: Antitumor activity against rat Walker 256 cells intramuscularly allografted in rat assessed as survival rate at 6.25 mg/kg, qd administered for 5 days; format: functional, organism-based; parameters: dose 6.25 mg/kg
How it was run: (§1)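 Rats bearing Walker 256 carcinoma as a solid tumor; lines 1-8 use a cytoxan-resistant Walker 256 subline. Dosed once daily for 5 days. Treated (T) and untreated control (C) groups are compared, and the response is given as T/C percentage, reflecting increase in survival time. Host weight change is the average weight change of the test group minus that of the controls, in grams.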

W256 [2] = test: Antitumor activity against rat Walker 256 cells intramuscularly allografted in rat assessed as tumor incidence at 12 mg/kg administered as single dose; format: functional, organism-based; parameters: dose 12 mg/kg
How it was run: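 Walker 256 solid tumour in rats, given one injection at 12.0 mg/kg. Tumours and toxic deaths were recorded at sacrifice.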

W256 [3] = test: Antitumor activity against rat Walker 256 cells intramuscularly allografted in rat assessed as survival rate at 1.56 mg/kg, qd administered for 5 days; format: functional, organism-based; parameters: dose 1.56 mg/kg; how it was run: as §1
W256 [4] = test: Antitumor activity against rat Walker 256 cells intramuscularly allografted in rat assessed as survival rate at 3.12 mg/kg, qd administered for 5 days; format: functional, organism-based; parameters: dose 3.12 mg/kg; how it was run: as §1
Rattus norvegicus [5] = test: Toxicity in rat allografted with rat Walker 256 cells intramuscularly assessed as change in body weight at 0.23 mg/kg, qd administered for 5 days; format: organism-based; parameters: dose 0.23 mg/kg, route intramuscular; conditions: in vivo, im, 120 h
How it was run: (§2)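 Walker 256 carcinoma solid-tumour system in rats (parent line, or the line resistant to cytoxan). Dosing was one injection per day for 5 days. Toxicity was taken as the average net body-weight change of the treated group minus the average net weight change of the untreated tumour-bearing controls, in grams.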

Rattus norvegicus [6] = test: Toxicity in rat allografted with rat Walker 256 cells intramuscularly assessed as change in body weight at 0.47 mg/kg, qd administered for 5 days; format: organism-based; parameters: dose 0.47 mg/kg, route intramuscular; conditions: in vivo, im, 120 h; how it was run: as §2
W256 [7] = test: Antitumor activity against rat Walker 256 cells intramuscularly allografted in rat assessed as tumor growth inhibition at 6.25 mg/kg, qd administered for 5 days relative to control; format: functional; conditions: W256, im, 120 h, route intramuscular, read-out: TGI
How it was run: (§3)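 Walker 256 carcinoma grown as a solid tumour in rats, with one injection daily for 5 days. Response is given as T/C %, the treated-group measure over the untreated-control tumour measure; a smaller value means more activity. Host toxicity is the mean net weight change of treated minus control animals, in grams.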

[8] = Toxicity in rat allografted with rat Walker 256 cells intramuscularly; format: organism-based
W256 [9] = test: Antitumor activity against rat Walker 256 cells intramuscularly allografted in rat assessed as survival rate at 0.78 mg/kg, qd administered for 5 days; format: functional, organism-based; parameters: dose 0.78 mg/kg; how it was run: as §1
W256 [10] = test: Antitumor activity against rat Walker 256 cells intramuscularly allografted in rat assessed as tumor growth inhibition; format: functional; conditions: W256, im
How it was run: (§4)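 Dosed once daily for 5 days. Response is tumor progression in treated (T) versus untreated control (C) animals, expressed as T/C percentage. Host weight change is reported as the average net weight change of the test group minus that of the controls, in grams.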

Rattus norvegicus [11] = test: Toxicity in rat allografted with rat Walker 256 cells intramuscularly assessed as change in body weight at 6.25 mg/kg, qd administered for 5 days; format: organism-based; parameters: dose 6.25 mg/kg, route intramuscular; conditions: in vivo, im, 120 h; how it was run: as §2
W256 [12] = test: Antitumor activity against rat Walker 256 cells intramuscularly allografted in rat assessed as tumor growth inhibition at 3.12 mg/kg, qd administered for 5 days relative to control; format: functional; conditions: W256, im, 120 h, route intramuscular, read-out: TGI; how it was run: as §3
Rattus norvegicus [13] = test: Toxicity in rat allografted with rat Walker 256 cells intramuscularly assessed as change in body weight at 1.56 mg/kg, qd administered for 5 days; format: organism-based; parameters: dose 1.56 mg/kg, route intramuscular; conditions: in vivo, im, 120 h; how it was run: as §2
[14] = Therapeutic index, ratio of LD50 for rat allografted with rat Walker 256 cells to ED10 for antitumor activity against rat Walker 256 cells intramuscularly allografted in rat; format: cell-based; conditions: read-out: TI
How it was run: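 Therapeutic index is LD50/ED10 in the Walker 256 solid tumour system. ED10 is the dose giving a 10% tumour weight reduction, with values extrapolated from dose-response data.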

W256 [15] = test: Antitumor activity against rat Walker 256 cells intramuscularly allografted in rat assessed as survival rate at 0.47 mg/kg, qd administered for 5 days; format: functional, organism-based; parameters: dose 0.47 mg/kg; how it was run: as §1
W256 [16] = test: Antitumor activity against rat Walker 256 cells intramuscularly allografted in rat assessed as survival rate at 0.23 mg/kg, qd administered for 5 days; format: functional, organism-based; parameters: dose 0.23 mg/kg; how it was run: as §1
Rattus norvegicus [17] = test: Toxicity in rat allografted with rat Walker 256 cells intramuscularly assessed as change in body weight at 0.78 mg/kg, qd administered for 5 days; format: organism-based; parameters: dose 0.78 mg/kg, route intramuscular; conditions: in vivo, im, 120 h; how it was run: as §2
Rattus norvegicus [18] = test: Toxicity in rat allografted with rat Walker 256 cells intramuscularly assessed as change in body weight at 3.12 mg/kg, qd administered for 5 days; format: organism-based; parameters: dose 3.12 mg/kg, route intramuscular; conditions: in vivo, im, 120 h; how it was run: as §2
W256 [19] = test: Antitumor activity against rat Walker 256 cells intramuscularly allografted in rat assessed as tumor growth inhibition at 0.47 mg/kg, qd administered for 5 days relative to control; format: functional; conditions: W256, im, 120 h, route intramuscular, read-out: TGI; how it was run: as §4
W256 [20] = test: Antitumor activity against rat Walker 256 cells intramuscularly allografted in rat assessed as tumor growth inhibition at 0.23 mg/kg, qd administered for 5 days relative to control; format: functional; conditions: W256, im, 120 h, route intramuscular, read-out: TGI; how it was run: as §4
W256 [21] = test: Antitumor activity against rat Walker 256 cells intramuscularly allografted in rat assessed as tumor growth inhibition at 1.56 mg/kg, qd administered for 5 days relative to control; format: functional; conditions: W256, im, 120 h, route intramuscular, read-out: TGI; how it was run: as §4
W256 [22] = test: Antitumor activity against rat Walker 256 cells intramuscularly allografted in rat assessed as tumor growth inhibition at 0.78 mg/kg, qd administered for 5 days relative to control; format: functional; conditions: W256, im, 120 h, route intramuscular, read-out: TGI; how it was run: as §4
Rattus norvegicus [23] = test: Toxicity in rat allografted with rat Walker 256 cells intramuscularly assessed as mortality at 12 mg/kg administered as single dose; format: organism-based; parameters: dose 12 mg/kg, route intramuscular; conditions: in vivo, im
How it was run: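 Walker 256 solid-tumour system in rats. A single dose level of 12.0 mg/kg was given as one injection. Toxic deaths were recorded, and tumour presence was checked when the animals were sacrificed.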

In the case of `C=CCN(CC=C)P(=O)(N(CC=C)CC=C)N1CC1C` (stereo not drawn), the Activity (W256 [1]) is reported as “Active”, the Activity (W256 [2]) is reported as “Active” and the Activity (W256 [3]) is reported as “Active”. The Activity (W256 [4]) was “Active”, the Activity (Rattus norvegicus [5]) was -3 g and the Activity (Rattus norvegicus [6]) was -15 g. For the same compound, the inhibition in vivo at 6.25 mg/kg (W256 [7]) was 3%, the LD50 [8] was 75 mg/kg and the Activity (W256 [9]) was “Active”. It also gave an ED10 (W256 [10]) of 0.62 mg/kg, an Activity (Rattus norvegicus [11]) of -28 g and an inhibition in vivo at 3.12 mg/kg (W256 [12]) of 1%. The Activity (Rattus norvegicus [13]) was -22 g, the selectivity ratio [14] was 125 and the Activity (W256 [15]) was “Active”. The Activity (W256 [16]) was “Active”, the Activity (Rattus norvegicus [17]) was -8 g and the Activity (Rattus norvegicus [18]) was -15 g. The inhibition in vivo at 0.47 mg/kg (W256 [19]) was 2%, the inhibition in vivo at 0.23 mg/kg (W256 [20]) was 33% and the inhibition in vivo at 1.56 mg/kg (W256 [21]) was 2%. For the same compound, the inhibition in vivo at 0.78 mg/kg (W256 [22]) was 4% and the Activity (Rattus norvegicus [23]) was “Non-toxic”.
